What was measured:
[1] = target: Human immunodeficiency virus type 1 protease (Human immunodeficiency virus 1, UniProt Q72874); test: Inhibitory activity against HIV-1 protease
Procedure, shortened: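 HIV-1 protease Ki from cleavage of a fluorescent peptide substrate, products resolved by HPLC. Inhibitor was tested at four concentrations spanning 0.1–10 000 nM, the range chosen per inhibitor.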

[2] = system: Human immunodeficiency virus 1; test: Inhibition of viral infection in HIV-1 (RF)-infected MT-2 cells with an oligonucleotide-based sandwich hybridization assay.; type: functional, MT2; details: Human immunodeficiency virus 1, MT2
Procedure, shortened: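 Uninfected MT-2 cells were preincubated for 30 min with serial dilutions of compound, then infected with HIV-1 RF and cultured for 3 days at 37 °C, 5% CO2. Lysates were assayed for viral RNA by microtiter oligonucleotide sandwich hybridization.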

[3] = Bioavailability as maximal plasma concentration in rats; type: ADME, organism-based; details: rat
Procedure, shortened: (§1)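 Rats (n = 4/group) were given an oral dose of 10 mg/kg in a propylene glycol / poly(ethylene glycol) 400 / water formulation. Cmax is the observed peak plasma concentration after the oral dose. F% is AUC(po)/AUC, with AUC taken from time zero to infinity and normalized for dose.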

[4] = Bioavailability in rat; type: ADME, organism-based; details: in vivo; procedure, shortened: as §1

Row | Structure (SMILES) | Ki [1] | IC90 [2] | Cmax [3] | bioavailability [4]
1 | C=CCN1C(=O)N(CC=C)[C@H](Cc2ccccc2)[C@H](O)[C@@H](O)[C@H]1Cc1ccccc1 | 5.2 nM | 4700 nM | 2700 nM | 49%
2 | O=C1N(Cc2ccccn2)[C@H](Cc2ccccc2)[C@H](O)[C@@H](O)[C@@H](Cc2ccccc2)N1Cc1ccccn1 | 145 nM | 49000 nM | – | –
3 | O=C1N(Cc2cccnc2)[C@H](Cc2ccccc2)[C@H](O)[C@@H](O)[C@@H](Cc2ccccc2)N1Cc1ccc2ccccc2c1 | 5.2 nM | 720 nM | – | –
4 | COc1ccccc1CN1C(=O)N(Cc2ccccc2OC)[C@H](Cc2ccccc2)[C@H](O)[C@@H](O)[C@H]1Cc1ccccc1 | 1870 nM | 22900 nM | – | –
5 | O=C1N(Cc2ccccc2)[C@H](Cc2ccccc2)[C@H](O)[C@@H](O)[C@@H](Cc2ccccc2)N1Cc1ccc2ccccc2c1 | 2.3 nM | 7500 nM | – | –
6 | O=C1N(CC2CCC2)[C@H](Cc2ccccc2)[C@H](O)[C@@H](O)[C@@H](Cc2ccccc2)N1CC1CCC1 | 1.3 nM | 1000 nM | – | –
7 | C=C(C)CN1C(=O)N(CC(=C)C)[C@H](Cc2ccccc2)[C@H](O)[C@@H](O)[C@H]1Cc1ccccc1 | 7.3 nM | 7600 nM | – | –
8 | Cc1ccc(CN2C(=O)N(Cc3ccc(C)cc3)[C@H](Cc3ccccc3)[C@H](O)[C@@H](O)[C@H]2Cc2ccccc2)cc1 | 5.7 nM | 4300 nM | – | –
9 | CCOCCN1C(=O)N(CCOCC)[C@H](Cc2ccccc2)[C@H](O)[C@@H](O)[C@H]1Cc1ccccc1 | 1100 nM | > 106000 nM | – | –
10 | O=C1N(Cc2cccc([N+](=O)[O-])c2)[C@H](Cc2ccccc2)[C@H](O)[C@@H](O)[C@@H](Cc2ccccc2)N1Cc1cccc([N+](=O)[O-])c1 | 2.8 nM | 970 nM | – | –
11 | O=C1N(Cc2cccc(I)c2)[C@H](Cc2ccccc2)[C@H](O)[C@@H](O)[C@@H](Cc2ccccc2)N1Cc1cccc(I)c1 | 0.42 nM | 3000 nM | – | –
12 | CC(C)CCCN1C(=O)N(CCCC(C)C)[C@H](Cc2ccccc2)[C@H](O)[C@@H](O)[C@H]1Cc1ccccc1 | 7 nM | 8100 nM | – | –
13 | O=C1N(Cc2cccc(F)c2)[C@H](Cc2ccccc2)[C@H](O)[C@@H](O)[C@@H](Cc2ccccc2)N1Cc1cccc(F)c1 | 3 nM | 710 nM | – | –
14 | O=C1N(Cc2ccncc2)[C@H](Cc2ccccc2)[C@H](O)[C@@H](O)[C@@H](Cc2ccccc2)N1Cc1ccncc1 | 90 nM | 98000 nM | – | –
15 | CCCCCCCN1C(=O)N(CCCCCCC)[C@H](Cc2ccccc2)[C@H](O)[C@@H](O)[C@H]1Cc1ccccc1 | 260 nM | > 96000 nM | – | –
16 | CCCN1C(=O)N(Cc2ccc3ccccc3c2)[C@H](Cc2ccccc2)[C@H](O)[C@@H](O)[C@H]1Cc1ccccc1 | 1.1 nM | 3300 nM | – | –
17 | COCCOCCN1C(=O)N(CCOCCOC)[C@H](Cc2ccccc2)[C@H](O)[C@@H](O)[C@H]1Cc1ccccc1 | 7700 nM | > 94000 nM | – | –
18 | O=C1N(Cc2ccncc2)[C@H](Cc2ccccc2)[C@H](O)[C@@H](O)[C@@H](Cc2ccccc2)N1Cc1ccc2ccccc2c1 | 6.9 nM | 2700 nM | – | –
19 | CCC(C)CCN1C(=O)N(CCC(C)CC)[C@H](Cc2ccccc2)[C@H](O)[C@@H](O)[C@H]1Cc1ccccc1 (stereo not given in full) | 36 nM | – | – | –
20 | CC(C)CCN1C(=O)N(CCC(C)C)[C@H](Cc2ccccc2)[C@H](O)[C@@H](O)[C@H]1Cc1ccccc1 | 12 nM | 3200 nM | – | –
21 | O=C1N(Cc2ccccc2F)[C@H](Cc2ccccc2)[C@H](O)[C@@H](O)[C@@H](Cc2ccccc2)N1Cc1ccccc1F | 34 nM | 5500 nM | – | –
22 | O=C1N(CC2CCCC2)[C@H](Cc2ccccc2)[C@H](O)[C@@H](O)[C@@H](Cc2ccccc2)N1CC1CCCC1 | 4.3 nM | 1700 nM | 200 nM | –
23 | O=C1N(Cc2cccnc2)[C@H](Cc2ccccc2)[C@H](O)[C@@H](O)[C@@H](Cc2ccccc2)N1Cc1cccnc1 | 9.7 nM | 8800 nM | – | –
24 | CC(C)CCCCCN1C(=O)N(CCCCCC(C)C)[C@H](Cc2ccccc2)[C@H](O)[C@@H](O)[C@H]1Cc1ccccc1 | 110 nM | > 18000 nM | – | –
25 | CC(C)CCCCN1C(=O)N(CCCCC(C)C)[C@H](Cc2ccccc2)[C@H](O)[C@@H](O)[C@H]1Cc1ccccc1 | 30 nM | > 95000 nM | – | –
26 | O=C1N(Cc2ccccc2)[C@H](Cc2ccccc2)[C@H](O)[C@@H](O)[C@@H](Cc2ccccc2)N1Cc1ccccc1 | 3 nM | 830 nM | 1300 nM | –
27 | O=C1N(Cc2ccc(C(F)(F)F)cc2)[C@H](Cc2ccccc2)[C@H](O)[C@@H](O)[C@@H](Cc2ccccc2)N1Cc1ccc(C(F)(F)F)cc1 | – | 7200 nM | – | –
28 | CC(C)=CCN1C(=O)N(CC=C(C)C)[C@H](Cc2ccccc2)[C@H](O)[C@@H](O)[C@H]1Cc1ccccc1 | – | 870 nM | < 400 nM | –
29 | O=C1N(Cc2ccc(Cl)cc2)[C@H](Cc2ccccc2)[C@H](O)[C@@H](O)[C@@H](Cc2ccccc2)N1Cc1ccc(Cl)cc1 | 5.2 nM | 4500 nM | – | –

From ChEMBL document CHEMBL1129626, “Cyclic HIV protease inhibitors: synthesis, conformational analysis, P2/P2' structure-activity relationship, and molecular recognition of cyclic ureas” (J Med Chem, 1996)
